Our source for the Activity, IC50 and Ratio values is ChEMBL document CHEMBL2021906, “A synthetic chalcone as a potent inducer of glutathione biosynthesis” (J Med Chem, 2012).

In assay [1] the test system is MCF7. Kind of assay: Increase in intracellular GSH level in human MCF7 cells expressing antioxidant response element at 10 uM after 6 hrs by HPLC analysis relative to control. Type of assay: functional. Put shortly:
(§1)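 In 24-well plates, AREc32 cells were treated with 10 μM for 6 or 24 h. Cells were PBS-washed, sonicated, and acidified with meta-phosphoric acid (1% v/v final), then centrifuged. GSH in the supernatant was quantified by reverse-phase HPLC with electrochemical detection (pH 3 sodium phosphate/0.9% methanol mobile phase). Results are expressed as % of untreated control, n = 3.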

Assay [2] relates to MCF7. Kind of assay: Increase in intracellular GSH level in human MCF7 cells expressing antioxidant response element at 10 uM after 24 hrs by HPLC analysis relative to control. The assay is classed as functional. Put shortly: as §1
In assay [3] the test system is MCF7. Kind of assay: Increase in intracellular GSH level in human MCF7 cells expressing antioxidant response element at 10 uM after 24 hrs by HPLC analysis in presence of GCL inhibitor buthionine sulfoximine. The assay is classed as functional, cell-based.
Assay [4] concerns MCF7. Nature of the assay: Increase in intracellular GSH level in human MCF7 cells expressing antioxidant response element at 10 uM after 24 hrs by HPLC analysis. The assay is classed as functional, cell-based. The method, boiled down:
as §1

Assay [5] deals with MCF7. Kind of assay: Increase in GCLM level in human MCF7 cells expressing antioxidant response element at 20 uM after 6 hrs by SDS-PAGE immunoblotting technique. Type of assay: functional, cell-based. The method, boiled down:
(§2)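 AREc32 cells in six-well plates were treated with 20 μM for 6 h, then PBS-washed, sonicated in PBS, and the cleared supernatant concentrated by evaporation. GCL holoenzyme was immunoblotted after native PAGE; GCLC and GCLM after SDS PAGE. α-GAPDH served as internal standard. The experiment was repeated once.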
A general note: Immunoblotting shows a protein as a band on a membrane.

The test system of assay [6] is MCF7. Kind of assay: Increase in GCL holoenzyme formation in human MCF7 cells expressing antioxidant response element at 20 uM after 24 hrs by native-PAGE immunoblotting technique. Type of assay: functional, cell-based.
In assay [7] the test system is MCF7. Kind of assay: Increase in GCL holoenzyme formation in human MCF7 cells expressing antioxidant response element at 20 uM after 6 hrs by native-PAGE immunoblotting technique. The assay is classed as functional, cell-based. Put shortly:
as §2

In assay [8] the test system is MCF7. Nature of the assay: Increase in GCLC level in human MCF7 cells expressing antioxidant response element at 20 uM after 6 hrs by SDS-PAGE immunoblotting technique. Type of assay: functional, cell-based. The method, boiled down:
as §2

Assay [9] relates to MCF7. Nature of the assay: Cytotoxicity against human MCF7 cells expressing antioxidant response element assessed as LDH release after 48 hrs. The assay is classed as cell-based. The following applies: MCF7, 48 h. Put shortly:
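MCF-7/AREc32 cells (ARE-luciferase reporter line; DMEM low glucose, 10% FBS, pen/strep, Geneticin, 37 °C, 5% CO2) exposed to 0–60 μM for 48 h. LDH activity measured in medium and cell lysate via NADH consumption at 340 nm after pyruvate addition. Percent LDH release = supernatant/(supernatant + lysate) × 100. n = 3.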

The target in assay [10] is T1, Nuclear factor erythroid 2-related factor 2 (Homo sapiens) (UniProt Q16236).
T1 sequence (whole entry): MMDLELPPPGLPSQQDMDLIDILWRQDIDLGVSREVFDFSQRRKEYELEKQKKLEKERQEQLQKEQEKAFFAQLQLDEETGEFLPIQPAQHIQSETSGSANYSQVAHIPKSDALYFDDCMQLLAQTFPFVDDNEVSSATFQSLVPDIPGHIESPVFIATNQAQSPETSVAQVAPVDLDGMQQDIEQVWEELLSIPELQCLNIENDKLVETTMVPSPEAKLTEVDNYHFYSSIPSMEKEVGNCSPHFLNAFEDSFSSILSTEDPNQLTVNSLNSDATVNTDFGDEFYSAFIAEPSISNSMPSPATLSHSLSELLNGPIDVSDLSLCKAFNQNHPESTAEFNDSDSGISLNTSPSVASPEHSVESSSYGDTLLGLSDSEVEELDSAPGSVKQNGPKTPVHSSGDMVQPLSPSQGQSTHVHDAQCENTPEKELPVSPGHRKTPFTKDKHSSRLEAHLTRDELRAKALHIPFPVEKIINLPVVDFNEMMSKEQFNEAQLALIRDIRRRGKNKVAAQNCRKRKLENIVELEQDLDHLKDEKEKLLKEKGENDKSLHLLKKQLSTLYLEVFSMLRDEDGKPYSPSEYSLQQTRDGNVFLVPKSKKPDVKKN
Kind of assay: Induction of Nrf2 transcriptional activity in human MCF7 cells antioxidant response element at 5 uM after 18 hrs by luciferase reporter gene assay in presence of p38 MAPK inhibitor SB203580. The assay is classed as cell-based. (Reporter assays use an easily measured gene product as a stand-in for the process of interest.)

The target of assay [11] is T1, Nuclear factor erythroid 2-related factor 2 (Homo sapiens). Kind of assay: Induction of Nrf2 transcriptional activity in human MCF7 cells antioxidant response element at 5 uM after 18 hrs by luciferase reporter gene assay in presence of catalytic antioxidant MnTDE-1,3-IP5+. Type of assay: cell-based.
Assay [12] relates to MCF7. Nature of the assay: Increase in intracellular GSH level in human MCF7 cells expressing antioxidant response element at 10 uM after 24 hrs in presence of p38 MAPK inhibitor SB203580. Type of assay: functional, cell-based. Put shortly: (§3)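 AREc32 cells received 10 μM for 24 h along with 20 μM buthionine sulfoximine, SP600125, SB203580 or MnTDE-1,3-IP5+. Intracellular GSH was measured by HPLC with electrochemical detection after sonication and meta-phosphoric acid extraction. n = 3, with group differences tested at P < 0.05.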

Assay [13] has as its target T1, Nuclear factor erythroid 2-related factor 2 (Homo sapiens). Nature of the assay: Induction of Nrf2 transcriptional activity in human MCF7 cells antioxidant response element at 5 uM after 18 hrs by luciferase reporter gene assay relative to sulforaphane. The assay is classed as cell-based. The method, boiled down:
(§4)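 AREc32 cells (stable ARE-driven firefly luciferase) grown in 12-well plates to ~60% confluence were exposed to 5 μM for 18 h, alongside sulforaphane or tBHQ at 5 μM. Cells were lysed and centrifuged, and luciferase activity was read on a luminometer using an enhanced luciferase kit. n = 4.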

The target is the same in assay [14]. Kind of assay: Induction of Nrf2 transcriptional activity in human MCF7 cells antioxidant response element at 5 uM after 18 hrs by luciferase reporter gene assay relative to 2,5-DHC. The assay is classed as cell-based. The method, boiled down:
as §4

For assay [15] the target is unchanged. Kind of assay: Induction of Nrf2 transcriptional activity in human MCF7 cells antioxidant response element at 5 uM after 18 hrs by luciferase reporter gene assay relative to tert-butylhydroquinone. Type of assay: cell-based. Put shortly:
as §4

The test system of assay [16] is MCF7. Nature of the assay: Increase in intracellular GSH level in human MCF7 cells expressing antioxidant response element at 10 uM after 24 hrs in presence of catalytic antioxidant MnTDE-1,3IP5+. Type of assay: functional, cell-based. The method, boiled down: as §3
The subject of assay [17] is MCF7. Kind of assay: Increase in intracellular GSH level in human MCF7 cells expressing antioxidant response element at 10 uM after 24 hrs in presence of JNK inhibitor SP600125. Type of assay: functional, cell-based. Put shortly:
as §3

Assay [18] deals with T1, Nuclear factor erythroid 2-related factor 2 (Homo sapiens). Kind of assay: Induction of Nrf2 transcriptional activity in human MCF7 cells antioxidant response element at 5 uM after 18 hrs by luciferase reporter gene assay in presence of JNK inhibitor SP600125. Type of assay: cell-based.

Active and inactive are the calls of the source. No cut-off for these calls is given here.

Turning to `COc1cccc(OC)c1C(=O)/C=C/c1ccccc1[N+](=O)[O-]`, the Activity in assay [1] was found to be 106%; in assay [2], 204%.
`COc1cc(OC)c(/C=C/C(=O)c2ccc(Cl)c(Cl)c2)c(OC)c1`: the figures for the Activity in [1] and in assay [2] were 98% and 88%, respectively.
On the same counts, the results for `COc1cccc(OC)c1/C=C/C(=O)c1ccccc1` are 111% and 189%.
On the same counts, the results for `COc1cccc(OC)c1C(=O)/C=C/c1ccccc1Cl` are 105% and 211%.
Take `COc1cccc(OC)c1C(=O)/C=C/c1ccccc1F`: the Activity in assay [1] was determined as 103%; in assay [2] it was 195%.
On the same counts, the results for `COc1cc(O)c(C(=O)/C=C/c2c(F)cccc2F)c(OC)c1` are 135% and 226%.
On the same counts, the results for `COc1cccc(OC)c1C(=O)/C=C/c1ccccc1` are 87% and 158%.
For `C[S+]([O-])CCCCN=C=S` (racemic), in assay [3], the result was inactive. Besides, the result in [4] was Active.
Consider `COc1ccc(C(=O)/C=C/c2cccc(F)c2)c(OC)c1`, for which the Activity in [1] worked out at 78%; in [2], 173%.
On the same counts, the results for `COc1cccc(OC)c1C(=O)/C=C/c1ccc(F)cc1F` are 104% and 182%.
Turning to `O=C(/C=C/c1c(Cl)cccc1Cl)c1ccccc1O`, the Activity came out at 108% in [1] and 180% in assay [2].
On the same counts, the results for `COc1cccc(OC)c1C(=O)/C=C/c1c(Cl)cccc1Cl` are 122% and 256%.
For `COc1cc(O)c(C(=O)/C=C/c2ccccc2)c(OC)c1` [FLAVOKAWAIN B], the Activity in assay [1] is listed as 101%; in assay [2], 191%.
With `COc1ccc(C(=O)/C=C/c2ccccc2Cl)c(OC)c1`, the Activity amounted to 109% in assay [1] and 232% in assay [2].
On the same counts, the results for `COc1ccc(C(=O)/C=C/c2ccc(OC)cc2OC)c(O)c1` are 114% and 160%.
Consider `COc1cc(O)c(C(=O)/C=C/c2c(Cl)cccc2Cl)c(OC)c1`, for which the Activity in [1] is reported as 119%; in assay [2] it was 250%.
`O=C(/C=C/c1ccccc1)c1ccccc1` [CHALCONE]: the Activity in assay [1] is recorded as 103%; in [2] it was 115%.
Turning to `COc1ccc(C(=O)/C=C/c2c(OC)cccc2OC)c(O)c1`, the figures for the Activity in assay [1] and in assay [2] were 90% and 231%, respectively.
On the same counts, the results for `COc1ccc(C(=O)/C=C/c2c(Cl)cccc2Cl)c(O)c1` are 107% and 193%.
Take `COc1ccc(C(=O)/C=C/c2cc(OC)ccc2OC)c(O)c1`: the results for the Activity in assay [1] and in [2] were 100% and 153%, respectively.
On the same counts, the results for `COc1cc(OC)c(C(=O)/C=C/c2c(F)cccc2F)c(OC)c1` are 118% and 223%.
One may read the IC50 as the point on the concentration scale where inhibition reaches its midpoint. Take `O=C(/C=C/c1ccccc1)c1cc(O)ccc1O`: the result in assay [5], in [3], in assay [6] and in [8] was inactive. Also, the Activity was determined as 82% in [1] and 177% in [2]. Moreover, the outcome in assay [7] was Active. For the same molecule, the IC50 in assay [9] stood at 33 µM.
Consider `CC(C)(C)c1cc(O)ccc1O`, for which the outcome in [3] was inactive. Also, the result in assay [4] was Active.
For `COc1cc(OC)c(C(=O)/C=C/c2ccccc2)c(OC)c1`, the Activity was 91% in assay [1] and 209% in assay [2].
In the case of `COc1cccc(O)c1C(=O)/C=C/c1c(Cl)cccc1Cl`, the values for the Activity in assay [1] and in assay [2] were 88% and 183%, respectively.
Regarding `COc1ccc(C(=O)/C=C/c2c(OC)cc(OC)cc2OC)c(O)c1`, the Activity turned out to be 91% in assay [1] and 104% in assay [2]. For the same molecule, in [3], the outcome was inactive.
Take `COc1cccc(OC)c1C(=O)/C=C/c1cccc(F)c1`: the figures for the Activity in assay [1] and in assay [2] were 82% and 171%, respectively.
On the same counts, the results for `COc1cc(OC)c(C(=O)/C=C/c2c(Cl)cc(Cl)cc2Cl)c(OC)c1` are 119% and 246%.
As to `COc1cc(O)c(C(=O)/C=C/c2ccccc2Cl)c(OC)c1`, the outcome in assay [5], in assay [11], in assay [3], in [8] and in assay [18] was inactive. The result in [10], in [12], in [4], in [16], in assay [7] and in assay [17] was Active. Moreover, the Activity in [1] is given as 107%; in assay [2], 299%. Moreover, the Ratio in [13] turned out to be 4; in assay [14] it was 4; in assay [15] it was 10. Besides, in [9], the IC50 is 25 µM.
Regarding `COc1cccc(OC)c1/C=C/C(=O)c1c(Cl)cccc1Cl`, the Activity in assay [1] came out at 93%; in [2], 120%.
On the same counts, the results for `COc1ccc(C(=O)/C=C/c2cccc(OC)c2OC)c(O)c1` are 100% and 174%.
On the same counts, the results for `COc1cccc(OC)c1C(=O)/C=C/c1cccc(Cl)c1` are 88% and 165%.
